Results on 2 compounds are retold here after ChEMBL document CHEMBL4406821, “Novel dual inhibitors targeting CDK4 and VEGFR2 synergistically suppressed cancer progression and angiogenesis” (Eur J Med Chem, 2019).

Activity calls are given as the source filed them. The rule behind the calls is not given here.

The target in data set [1] is Vascular endothelial growth factor receptor 2 (Homo sapiens, UniProt P35968). The following applies: HUVEC, 40 nM.
The subject of data set [2] is HUVEC. As to the kind of experiment: Antiproliferative activity against HUVEC cells assessed as reduction in cell viability at 40 nM measured upto 72 hrs by CCK8 assay. It counts as functional, cell-based. The following applies: Homo sapiens. Put shortly:
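HUVECs, 3×10³ cells/well, kept in 1640 medium with 10% FBS at 37°C and 5% CO₂. Cells were treated at 20 or 40 nM or vehicle, and viability was read by CCK-8 (absorbance 450 nm) at 0, 12, 24, 36, 48, 60 and 72 h. Five replicates per sample.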

Data set [3] has as its system MDA-MB-231. As to the kind of experiment: Induction of apoptosis in human MDA-MB-231 cells assessed as decrease in Bcl2 expression at 40 nM incubated for 48 hrs by Western blot analysis. It counts as functional, cell-based. The procedure, abridged: (§1)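 Cells were treated for 48 h, washed three times with PBS, and lysed in RIPA buffer. Immunoblots used anti-Rb, anti-phospho-Rb, anti-Ki67 and anti-Bcl-2 (each 1:1000), with β-actin as loading control.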
(In western blotting, separated proteins are transferred to a membrane and probed.)

Data set [4] relates to SiHa. As to the kind of experiment: Induction of apoptosis in human SiHa cells at 40 nM incubated for 48 hrs by annexin V FITC and propidium iodide staining based flow cytometry. Format: functional, cell-based. The procedure, abridged: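 Annexin V-FITC/PI double staining with flow-cytometric readout. MDA-MB-231, T-47D, SiHa and HeLa cells were treated with graded concentrations for 48 h. MDA-MB-231 and T-47D were grown in DMEM and SiHa in 1640 medium, each with 10% FBS and 1% penicillin/streptomycin at 37°C under 5% CO2. Early- and late-stage apoptotic fractions were scored.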

In data set [5] the target is Serine/threonine-protein kinase MRCK alpha (Homo sapiens) (UniProt Q5VT25). As to the kind of experiment: Inhibition of recombinant human MRCKalpha (1 to 473 residues) at 1 uM using KKRNRTLTV as substrate incubated for 40 mins in presence of [gamma-33P]-ATP by scintillation counting method relative to control.
Data set [6] has as its target Tyrosine-protein kinase receptor UFO (Homo sapiens) (UniProt P30530). As to the kind of experiment: Inhibition of recombinant human AXL (473 to end residues) at 1 uM using KKSRGDYMTMQIG as substrate incubated for 40 mins in presence of [gamma-33P]-ATP by scintillation counting method relative to control. The procedure, abridged:
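Kinase panel profiling at 1 μM performed by Eurofins KinaseProfiler; percent inhibition reported as mean of two independent experiments.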

Data set [7] can be described thus: Tmax in Sprague-Dawley rat at 10 mg/kg, iv by HPLC-MS analysis. The following applies: in vivo. Format: ADME, organism-based.
Data set [8] deals with Inhibitor of nuclear factor kappa-B kinase subunit beta (Homo sapiens) (UniProt O14920). As to the kind of experiment: Inhibition of recombinant human full length IKKbeta at 1 uM using peptide as substrate incubated for 40 mins in presence of [gamma-33P]-ATP by scintillation counting method relative to control.
Inhibitor of nuclear factor kappa-B kinase subunit beta (Homo sapiens), sequence (O14920 whole entry): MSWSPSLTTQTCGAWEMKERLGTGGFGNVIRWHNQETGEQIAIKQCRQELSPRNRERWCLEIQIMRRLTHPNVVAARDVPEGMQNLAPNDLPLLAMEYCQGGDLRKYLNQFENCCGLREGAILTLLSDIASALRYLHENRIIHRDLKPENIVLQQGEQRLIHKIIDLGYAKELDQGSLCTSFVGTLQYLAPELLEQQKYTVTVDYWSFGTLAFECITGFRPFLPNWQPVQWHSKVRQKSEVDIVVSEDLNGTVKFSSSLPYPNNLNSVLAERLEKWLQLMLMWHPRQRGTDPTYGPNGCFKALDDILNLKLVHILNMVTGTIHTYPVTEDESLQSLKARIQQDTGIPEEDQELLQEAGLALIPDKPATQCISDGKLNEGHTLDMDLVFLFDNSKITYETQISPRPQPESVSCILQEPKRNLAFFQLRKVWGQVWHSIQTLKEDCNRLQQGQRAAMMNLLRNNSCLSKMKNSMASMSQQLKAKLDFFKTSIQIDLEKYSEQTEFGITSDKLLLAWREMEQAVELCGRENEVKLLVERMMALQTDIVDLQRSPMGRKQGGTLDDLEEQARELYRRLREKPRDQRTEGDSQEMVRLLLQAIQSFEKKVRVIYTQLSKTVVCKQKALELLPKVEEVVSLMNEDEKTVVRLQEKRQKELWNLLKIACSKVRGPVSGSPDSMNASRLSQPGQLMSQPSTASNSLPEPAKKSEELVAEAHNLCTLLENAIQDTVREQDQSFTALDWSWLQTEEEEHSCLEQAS
Data set [9] concerns the target Protein kinase C iota type (Homo sapiens) (UniProt P41743). As to the kind of experiment: Inhibition of recombinant human full length PKCiota at 1 uM using ERMRPRKRQGSVRRRV as substrate incubated for 40 mins in presence of [gamma-33P]-ATP by scintillation counting method relative to control.
Data set [10] has as its target Dual specificity mitogen-activated protein kinase kinase 3 (Homo sapiens) (UniProt P46734). Kind of data set: Inhibition of recombinant human MKK3 at 1 uM incubated for 40 mins in presence of [gamma-33P]-ATP by scintillation counting method relative to control.
The test system of data set [11] is HeLa. Kind of data set: Induction of apoptosis in human HeLa cells assessed as decrease in Bcl2 expression at 40 to 80 nM incubated for 48 hrs by Western blot analysis. Format: functional, cell-based. The procedure, abridged:
as §1

In data set [12] the target is Leukocyte tyrosine kinase receptor (Homo sapiens) (UniProt P29376). As to the kind of experiment: Inhibition of recombinant human LTK (450 to end residues) at 1 uM using GEEPLYWSFPAKKK as substrate incubated for 40 mins in presence of [gamma-33P]-ATP by scintillation counting method relative to control. Put shortly: (§2)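 Tested at a single 1 uM in an outsourced commercial kinase-profiling panel, read as percent inhibition. Each value is the mean of two independent experiments.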

In data set [13] the target is Mitogen-activated protein kinase kinase kinase 2 (Homo sapiens) (UniProt Q9Y2U5). Kind of data set: Inhibition of recombinant human full length MEKK2 at 1 uM using myelin basic protein as substrate incubated for 40 mins in presence of [gamma-33P]-ATP by scintillation counting method relative to control.
The target of data set [14] is SRSF protein kinase 2 (Homo sapiens) (UniProt P78362). Kind of data set: Inhibition of recombinant human SRPK2 (46 to end residues) at 1 uM using RSRSRSRSRSRSRSR as substrate incubated for 40 mins in presence of [gamma-33P]-ATP by scintillation counting method relative to control.
SRSF protein kinase 2 (Homo sapiens), sequence (P78362 whole entry, looked up): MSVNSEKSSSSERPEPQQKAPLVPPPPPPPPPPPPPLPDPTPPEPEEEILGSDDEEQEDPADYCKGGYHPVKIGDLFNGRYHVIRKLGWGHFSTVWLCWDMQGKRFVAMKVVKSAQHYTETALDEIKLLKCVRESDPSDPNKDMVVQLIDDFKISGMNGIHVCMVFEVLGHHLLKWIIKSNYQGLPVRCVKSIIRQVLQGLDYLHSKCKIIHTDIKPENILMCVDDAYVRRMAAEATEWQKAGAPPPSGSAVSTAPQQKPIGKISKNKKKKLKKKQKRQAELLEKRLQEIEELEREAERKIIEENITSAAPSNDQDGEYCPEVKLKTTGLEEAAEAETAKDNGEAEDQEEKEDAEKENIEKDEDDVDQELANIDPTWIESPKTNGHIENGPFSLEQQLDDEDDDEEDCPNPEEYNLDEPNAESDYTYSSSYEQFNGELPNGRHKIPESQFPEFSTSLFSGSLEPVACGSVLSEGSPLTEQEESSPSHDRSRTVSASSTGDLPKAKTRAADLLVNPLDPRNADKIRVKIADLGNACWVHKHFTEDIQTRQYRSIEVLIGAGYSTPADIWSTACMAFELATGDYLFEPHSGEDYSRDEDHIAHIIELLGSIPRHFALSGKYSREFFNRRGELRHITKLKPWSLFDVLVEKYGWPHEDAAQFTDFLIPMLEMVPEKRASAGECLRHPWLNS
In data set [15] the test system is MDA-MB-231. Kind of data set: Induction of cell cycle arrest in human MDA-MB-231 cells assessed as accumulation in G2/M phase at 20 to 40 nM incubated for 36 hrs by propidium iodide staining based flow cytometry. It counts as functional. Put shortly: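 Cells were treated with graded concentrations for 36 h, then fixed overnight in 70% ice-cold ethanol at 4°C and resuspended in PBS. Staining used 50 µg/ml PI plus 5 µg/ml RNase at 37°C for 30 min. DNA content was analysed by FACS to give G0/G1, S and G2/M fractions.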

In data set [16] the test system is T47D. Kind of data set: Induction of apoptosis in human T47D cells assessed as decrease in Ki67 expression at 20 to 40 nM incubated for 48 hrs by Western blot analysis. Format: functional, cell-based. Put shortly: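 Cancer cells were exposed to graded concentrations for 48 h, washed three times in PBS and lysed in RIPA buffer. Immunoblots were probed with anti-Rb, anti-phospho-Rb, anti-Ki67 and anti-Bcl-2, each at 1:1000. β-actin served as loading control.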

Data set [17] deals with Serine/threonine-protein kinase TAO3 (Homo sapiens) (UniProt Q9H2K8). Kind of data set: Inhibition of recombinant human TAO3 (1 to 411 residues) at 1 uM using myelin basic protein as substrate incubated for 40 mins in presence of [gamma-33P]-ATP by scintillation counting method relative to control.
Data set [18] deals with Leucine-rich repeat serine/threonine-protein kinase 2 (Homo sapiens) (UniProt Q5S007). Kind of data set: Inhibition of recombinant human LRRK2 (970 to end residues) at 1 uM using RLGRDKYKTLRQIRQ as substrate incubated for 40 mins in presence of [gamma-33P]-ATP by scintillation counting method relative to control.
Leucine-rich repeat serine/threonine-protein kinase 2 (Homo sapiens), sequence (Q5S007 whole entry): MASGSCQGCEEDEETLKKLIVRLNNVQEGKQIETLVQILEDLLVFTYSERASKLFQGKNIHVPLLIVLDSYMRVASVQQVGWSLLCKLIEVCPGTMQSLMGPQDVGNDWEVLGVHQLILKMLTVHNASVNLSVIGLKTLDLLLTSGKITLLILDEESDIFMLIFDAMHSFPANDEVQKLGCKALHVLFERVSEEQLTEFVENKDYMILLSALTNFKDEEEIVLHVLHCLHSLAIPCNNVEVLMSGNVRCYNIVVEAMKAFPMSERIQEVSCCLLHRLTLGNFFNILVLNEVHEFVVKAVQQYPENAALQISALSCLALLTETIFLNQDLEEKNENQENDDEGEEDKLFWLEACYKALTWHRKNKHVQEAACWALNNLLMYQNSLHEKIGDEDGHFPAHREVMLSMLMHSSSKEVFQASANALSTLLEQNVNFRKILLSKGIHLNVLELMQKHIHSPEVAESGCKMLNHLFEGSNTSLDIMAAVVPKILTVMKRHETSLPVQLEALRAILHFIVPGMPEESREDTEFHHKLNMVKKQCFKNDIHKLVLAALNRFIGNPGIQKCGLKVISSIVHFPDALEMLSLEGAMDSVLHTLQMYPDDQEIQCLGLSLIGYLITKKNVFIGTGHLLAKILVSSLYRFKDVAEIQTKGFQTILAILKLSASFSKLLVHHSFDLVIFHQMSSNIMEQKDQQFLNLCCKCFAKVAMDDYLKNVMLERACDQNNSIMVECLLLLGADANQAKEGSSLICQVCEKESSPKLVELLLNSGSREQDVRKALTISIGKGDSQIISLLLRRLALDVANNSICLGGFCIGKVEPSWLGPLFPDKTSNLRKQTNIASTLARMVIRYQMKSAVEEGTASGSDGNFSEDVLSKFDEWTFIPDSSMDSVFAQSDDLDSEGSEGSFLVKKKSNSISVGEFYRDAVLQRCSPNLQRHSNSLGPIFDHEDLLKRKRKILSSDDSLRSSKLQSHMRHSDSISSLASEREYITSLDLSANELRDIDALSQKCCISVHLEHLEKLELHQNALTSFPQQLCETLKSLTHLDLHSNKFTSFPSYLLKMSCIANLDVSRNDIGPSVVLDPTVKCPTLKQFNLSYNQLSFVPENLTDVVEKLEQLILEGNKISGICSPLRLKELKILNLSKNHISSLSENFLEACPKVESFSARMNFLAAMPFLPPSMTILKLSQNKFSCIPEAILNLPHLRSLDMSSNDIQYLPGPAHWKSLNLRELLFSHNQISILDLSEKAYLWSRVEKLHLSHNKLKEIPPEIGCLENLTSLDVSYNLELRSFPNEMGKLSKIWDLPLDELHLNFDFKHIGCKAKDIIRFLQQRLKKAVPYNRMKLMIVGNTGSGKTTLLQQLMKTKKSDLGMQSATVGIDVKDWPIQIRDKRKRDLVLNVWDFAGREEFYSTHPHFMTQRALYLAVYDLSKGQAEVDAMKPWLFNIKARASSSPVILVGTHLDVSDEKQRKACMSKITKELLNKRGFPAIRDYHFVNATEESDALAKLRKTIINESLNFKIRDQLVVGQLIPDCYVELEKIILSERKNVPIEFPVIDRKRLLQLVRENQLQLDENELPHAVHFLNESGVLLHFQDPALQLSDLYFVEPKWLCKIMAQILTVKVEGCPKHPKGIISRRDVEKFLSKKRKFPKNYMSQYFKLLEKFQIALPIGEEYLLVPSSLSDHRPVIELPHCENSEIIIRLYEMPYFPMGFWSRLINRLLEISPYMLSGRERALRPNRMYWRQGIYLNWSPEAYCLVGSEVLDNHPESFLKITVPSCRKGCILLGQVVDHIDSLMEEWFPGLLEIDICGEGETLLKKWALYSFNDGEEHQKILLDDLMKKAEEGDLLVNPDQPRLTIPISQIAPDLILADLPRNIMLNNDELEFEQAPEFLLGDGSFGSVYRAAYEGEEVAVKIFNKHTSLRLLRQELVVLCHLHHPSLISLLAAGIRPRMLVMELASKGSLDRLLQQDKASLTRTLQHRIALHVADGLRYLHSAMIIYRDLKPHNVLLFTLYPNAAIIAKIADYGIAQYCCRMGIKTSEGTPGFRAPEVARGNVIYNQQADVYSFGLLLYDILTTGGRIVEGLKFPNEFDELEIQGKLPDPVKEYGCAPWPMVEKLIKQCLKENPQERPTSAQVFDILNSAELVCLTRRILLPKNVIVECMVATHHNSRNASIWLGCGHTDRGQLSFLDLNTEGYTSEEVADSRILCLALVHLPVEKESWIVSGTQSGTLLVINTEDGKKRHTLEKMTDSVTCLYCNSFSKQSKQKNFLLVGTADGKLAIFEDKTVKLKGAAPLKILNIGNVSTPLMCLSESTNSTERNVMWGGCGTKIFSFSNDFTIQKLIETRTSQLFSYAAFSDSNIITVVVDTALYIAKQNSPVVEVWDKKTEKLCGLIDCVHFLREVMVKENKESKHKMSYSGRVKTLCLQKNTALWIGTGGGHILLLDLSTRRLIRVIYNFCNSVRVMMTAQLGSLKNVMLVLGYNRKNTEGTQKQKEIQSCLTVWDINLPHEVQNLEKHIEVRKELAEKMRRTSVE
The target of data set [19] is Ribosomal protein S6 kinase alpha-2 (Homo sapiens) (UniProt Q15349). Kind of data set: Inhibition of recombinant human full length RSK3 at 1 uM using KKKNRTLSVA as substrate incubated for 40 mins in presence of [gamma-33P]-ATP by scintillation counting method relative to control.
Data set [20] addresses MAP kinase-activated protein kinase 2 (Homo sapiens) (UniProt P49137). Kind of data set: Inhibition of recombinant human MAPKAPK2 (46 to end residues) at 1 uM using KKLNRTLSVA as substrate incubated for 40 mins in presence of [gamma-33P]-ATP by scintillation counting method relative to control.
Data set [21] addresses Serine/threonine-protein kinase PAK 3 (Homo sapiens) (UniProt O75914). As to the kind of experiment: Inhibition of recombinant human full length PAK3 at 1 uM using RRRLSFAEPG as substrate incubated for 40 mins in presence of [gamma-33P]-ATP by scintillation counting method relative to control. Put shortly: as §2

Protein kinase C iota type (Homo sapiens), sequence (P41743 whole entry): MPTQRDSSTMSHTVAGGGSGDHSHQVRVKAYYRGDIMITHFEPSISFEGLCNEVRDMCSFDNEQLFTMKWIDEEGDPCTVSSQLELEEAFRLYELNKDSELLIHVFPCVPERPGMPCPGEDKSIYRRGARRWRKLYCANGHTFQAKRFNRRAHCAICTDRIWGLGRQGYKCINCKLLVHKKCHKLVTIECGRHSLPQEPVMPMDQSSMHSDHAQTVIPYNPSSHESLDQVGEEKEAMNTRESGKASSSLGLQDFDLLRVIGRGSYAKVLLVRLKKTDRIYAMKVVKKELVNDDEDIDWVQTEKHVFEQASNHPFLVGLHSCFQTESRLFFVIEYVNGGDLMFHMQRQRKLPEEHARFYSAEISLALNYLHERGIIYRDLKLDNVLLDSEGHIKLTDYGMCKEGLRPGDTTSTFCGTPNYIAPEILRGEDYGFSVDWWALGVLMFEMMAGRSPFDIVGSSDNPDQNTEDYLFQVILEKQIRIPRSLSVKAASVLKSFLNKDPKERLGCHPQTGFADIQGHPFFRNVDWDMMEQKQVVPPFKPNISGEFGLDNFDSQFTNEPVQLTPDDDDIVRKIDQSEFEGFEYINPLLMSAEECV
Serine/threonine-protein kinase PAK 3 (Homo sapiens), sequence (O75914 whole entry, looked up): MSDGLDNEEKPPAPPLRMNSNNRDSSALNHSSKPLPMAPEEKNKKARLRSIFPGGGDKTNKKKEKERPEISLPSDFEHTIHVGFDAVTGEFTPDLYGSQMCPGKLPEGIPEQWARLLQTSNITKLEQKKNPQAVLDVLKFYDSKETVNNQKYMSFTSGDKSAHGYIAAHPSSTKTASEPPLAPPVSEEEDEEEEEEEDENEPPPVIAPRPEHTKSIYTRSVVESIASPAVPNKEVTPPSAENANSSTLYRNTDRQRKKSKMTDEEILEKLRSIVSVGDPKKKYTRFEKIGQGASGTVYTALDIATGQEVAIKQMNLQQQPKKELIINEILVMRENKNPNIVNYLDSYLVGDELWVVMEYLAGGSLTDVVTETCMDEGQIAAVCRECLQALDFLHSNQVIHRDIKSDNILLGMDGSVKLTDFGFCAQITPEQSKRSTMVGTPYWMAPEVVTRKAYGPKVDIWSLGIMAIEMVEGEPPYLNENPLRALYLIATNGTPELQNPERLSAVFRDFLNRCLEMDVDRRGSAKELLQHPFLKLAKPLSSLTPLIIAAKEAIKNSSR

With `COc1cc2nccc(Oc3ccc(NC(=O)C4(C(=O)Nc5ccc(F)cc5)CC4)cc3)c2cc1OC` [CABOZANTINIB], the inhibition entry in data set [1] and in data set [2] was “Active” throughout. Besides, the outcome in data set [3] and in data set [4] was Active.
For `Cc1ccc(NC(=O)C2(C(=O)Nc3ccc(Nc4ncc(F)c(-c5cc(F)c6nc(C)n(C(C)C)c6c5)n4)cc3)CC2)cc1`, the inhibition (usually the drop in the measured response relative to a control, in per cent) in data set [5] stood at 21%; in data set [6] it was 65%; in data set [8], 11%; in [9] it was 5%; in data set [10] it was 8%; in data set [12] it was 0%. The inhibition in data set [13] was 79%; in data set [14], 17%; in data set [17] it was 2%; in data set [18], 83%; in data set [19] it was 26%; in data set [20] it was 12%. In addition, in [21], the inhibition was 0%. In data set [7], the Tmax (as a rule, the time from dosing to the highest level) was 5 min. Also, the outcome in data set [11], in data set [15] and in [16] was Active.
